Tests used:
HEK293 [1] = experiment: Cytotoxicity against human HEK293 cells assessed as inhibition of cell viability incubated for 30 mins in presence of CRBN-tracer by nanoBRET assay; type: functional, cell-based
[2] = target: Protein cereblon/Bromodomain-containing protein 4 (Homo sapiens, UniProt O60885+Q96SW2); experiment: PROTAC activity at […]/BRD4 in human HEK293T cells assessed as degradation of BRD4 incubated for 24 hrs by HiBiT assay; type: cell-based
[3] = target: Bromodomain-containing protein 4 (Homo sapiens) (UniProt O60885); experiment: Relative binding affinity to BRD4 (unknown origin)
HEK293 [4] = experiment: Cytotoxicity against permeabilized HEK293 cells assessed as inhibition of cell viability incubated for 30 mins in presence of CRBN-tracer by nanoBRET assay; type: functional, cell-based, Homo sapiens
Procedure, shortened: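 Transfected HEK293 cells (NanoLuc-CRBN plus DDB1), thawed from frozen into phenol-red-free Opti-MEM (500,000 cells/mL). Wells held CRBN-tracer (7.5 nL) and 11-pt 3-fold titrations (50 uM top assay concentration); 18 uL cells added, then 2 uL 0.5 mg/mL digitonin, 30 min at room temperature. NanoBRET substrate 1:166, no extracellular inhibitor; BRET luminescence at 450-480 nm and 610-LP.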

HEK293 [5] = experiment: Cytotoxicity against human HEK293 cells assessed as inhibition of cell viability at […] incubated for 30 mins by cell titer-glo assay relative to control; type: functional
HEK293 [6] = experiment: Cytotoxicity against human HEK293 cells assessed as inhibition of cell viability incubated for 24 hrs by cell titer-glo assay; conditions: HEK293, 24 h
HEK293 [7] = experiment: Cytotoxicity against human HEK293 cells assessed as inhibition of cell viability at 10 uM incubated for 30 mins by cell titer-glo assay relative to control; type: functional; conditions: HEK293, 0.5 h
HEK293 [8] = experiment: Cytotoxicity against human HEK293 cells assessed as inhibition of cell viability at 12 uM incubated for 30 mins by cell titer-glo assay relative to control; type: functional; conditions: HEK293, 0.5 h
[9] = Homo sapiens, HEK293, 0.5 h, read-out: Emax

Sequence of Protein cereblon/Bromodomain-containing protein 4 (Q96SW2 whole entry, looked up, other chains not shown): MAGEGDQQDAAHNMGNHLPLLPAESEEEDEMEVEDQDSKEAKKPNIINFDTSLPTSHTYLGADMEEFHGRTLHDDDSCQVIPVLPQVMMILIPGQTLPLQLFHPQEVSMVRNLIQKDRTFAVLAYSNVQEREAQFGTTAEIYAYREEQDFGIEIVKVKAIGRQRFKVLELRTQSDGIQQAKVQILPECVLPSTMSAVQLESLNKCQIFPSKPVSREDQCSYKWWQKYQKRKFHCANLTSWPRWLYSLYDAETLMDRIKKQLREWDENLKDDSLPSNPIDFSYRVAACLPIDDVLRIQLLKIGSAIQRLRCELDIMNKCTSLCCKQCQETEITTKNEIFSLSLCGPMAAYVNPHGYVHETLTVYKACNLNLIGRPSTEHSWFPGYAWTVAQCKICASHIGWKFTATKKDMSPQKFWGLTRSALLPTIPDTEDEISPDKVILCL

Row | SMILES | IC50 (HEK293 [1]; Homo sapiens, HEK293, 0.5 h) | DC50 [2] | relative binding affinity (RBA) [3] | IC50 (HEK293 [4]; Homo sapiens, HEK293, 0.5 h) | Emax (HEK293 [5]; [9]) | EC50 (HEK293 [6]) | also measured
1 | Cc1sc2c(c1C)C(c1ccc(Cl)cc1)=N[C@@H](CC(=O)N[C@H]1C[C@H](N(C)C(=O)COc3cccc4c3C(=O)N(C3CCC(=O)NC3=O)C4=O)C1)c1nnc(C)n1-2 (stereo not given in full) | 89 nM | 110 nM | 25 | – | – | – | –
2 | Cc1sc2c(c1C)C(c1ccc(Cl)cc1)=N[C@@H](CC(=O)ON1C(=O)CCC1=O)c1nnc(C)n1-2 | > 50000 nM | > 50000 nM | – | > 50000 nM | 5.26% | > 50000 nM | –
3 | Cc1ccc(C(=O)O)cc1N1CCC(=O)NC1=O | > 50000 nM | > 21700 nM | – | 1940 nM | 7.84% | > 50000 nM | –
4 | O=C1CCC(N2C(=O)c3cccc(OCC(=O)ON4C(=O)CCC4=O)c3C2=O)C(=O)N1 (stereo not given) | 7420 nM | > 50000 nM | – | 1050 nM | 11.9% | > 50000 nM | –
5 | Cc1ccc(C(=O)ON2C(=O)CCC2=O)cc1N1CCC(=O)NC1=O | 22200 nM | > 50000 nM | – | 6040 nM | 9.24% | > 50000 nM | –
6 | Cc1ccc(C(=O)NCCOCCN(C)C(=O)C[C@@H]2N=C(c3ccc(Cl)cc3)c3c(sc(C)c3C)-n3c(C)nnc32)cc1N1CCC(=O)NC1=O | 3200 nM | 23 nM | 5 | – | – | – | –
7 | Cc1sc2c(c1C)C(c1ccc(Cl)cc1)=N[C@@H](CC(=O)NCCCCNC(=O)COc1cccc3c1C(=O)N(C1CCC(=O)NC1=O)C3=O)c1nnc(C)n1-2 (stereo in doubt; form 1) | – | – | – | 90 nM | – | – | IC50 (HEK293 [1]; hek293): 2200 nM; Emax at 10 µM (HEK293 [7]): 25.2%
8 | Cc1ccc(C(=O)N(C)[C@H]2C[C@H](NC(=O)C[C@@H]3N=C(c4ccc(Cl)cc4)c4c(sc(C)c4C)-n4c(C)nnc43)C2)cc1N1CCC(=O)NC1=O | 2100 nM | > 20000 nM | 6.4 | – | – | – | –
9 | Cc1sc2c(c1C)C(c1ccc(Cl)cc1)=N[C@@H](CC(=O)N1CCN(c3ncc(OC4CCN(C(=O)COc5cccc6c5C(=O)N(C5CCC(=O)NC5=O)C6=O)CC4)cn3)CC1)c1nnc(C)n1-2 (stereo not given in full) | 70 nM | 6 nM | 2.3 | – | – | – | –
10 | O=C1CCC(=O)N1O | > 50000 nM | > 50000 nM | – | > 50000 nM | 10.8% | > 50000 nM | –
11 | Cc1sc2c(c1C)C(c1ccc(Cl)cc1)=N[C@@H](CC(=O)O)c1nnc(C)n1-2 | > 50000 nM | > 50000 nM | – | > 50000 nM | – | > 50000 nM | Emax (HEK293 [5]; 0.5 h): 14.23%
12 | Cc1sc2c(c1C)C(c1ccc(Cl)cc1)=N[C@@H](CC(=O)N(C)CCOCCNC(=O)COc1cccc3c1C(=O)N(C1CCC(=O)NC1=O)C3=O)c1nnc(C)n1-2 (stereo not given in full) | 1600 nM | 7100 nM | 9.6 | – | – | – | –
13 | Cc1ccc(C(=O)N2CCC(Oc3cnc(N4CCN(C(=O)C[C@@H]5N=C(c6ccc(Cl)cc6)c6c(sc(C)c6C)-n6c(C)nnc65)CC4)nc3)CC2)cc1N1CCC(=O)NC1=O | 100 nM | 20 nM | 0.9 | – | – | – | –
14 | O=C(O)COc1cccc2c1C(=O)N(C1CCC(=O)NC1=O)C2=O (stereo not given) | > 50000 nM | > 50000 nM | – | 830 nM | 7.58% | > 50000 nM | –
15 | Cc1sc2c(c1C)C(c1ccc(Cl)cc1)=N[C@@H](CC(=O)N1CCN(CCN(C)C(=O)COc3cccc4c3C(=O)N(C3CCC(=O)NC3=O)C4=O)CC1)c1nnc(C)n1-2 (stereo not given in full) | 71 nM | 241 nM | 25 | – | – | – | –
16 | Cc1ccc(C(=O)N(C)CCN2CCN(C(=O)C[C@@H]3N=C(c4ccc(Cl)cc4)c4c(sc(C)c4C)-n4c(C)nnc43)CC2)cc1N1CCC(=O)NC1=O | 4500 nM | 88 nM | 0.9 | – | – | – | –
17 | Cc1sc2c(c1C)C(c1ccc(Cl)cc1)=N[C@@H](CC(=O)NCCCCNC(=O)COc1cccc3c1C(=O)N(C1CCC(=O)NC1=O)C3=O)c1nnc(C)n1-2 (stereo in doubt; form 2) | – | – | – | – | – | – | IC50 (HEK293 [1]; hek293): 930 nM; IC50 (HEK293 [4]; hek293): 56 nM; Emax at 12 µM (HEK293 [8]): 21.7%

— ChEMBL document CHEMBL5120933, “Direct-to-Biology Accelerates PROTAC Synthesis and the Evaluation of Linker Effects on Permeability and Degradation” (ACS Med Chem Lett, 2022)
